KDM4C inh = inhibitors of GASC-1 (KDM4C) histone demethylase, primary screen, biochemical, single concentration HTS; Lysine-specific demethylase 4C (Homo sapiens), Q9H3R0; GST-KDM4C 2-372, H3K9me3 peptide, LANCE TR-FRET; inhibition, % at 12.5 µM; hit rate 0.15% among 96,000;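 active means mean replicate inhibition above about 25%, with at least 55% of replicates also reaching it, limit read from the data, passing the limit was not always enough; inconclusive means only one of those two conditions met; inactive means neither condition met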
Target sequence (Q9H3R0 2-372 limits assumed): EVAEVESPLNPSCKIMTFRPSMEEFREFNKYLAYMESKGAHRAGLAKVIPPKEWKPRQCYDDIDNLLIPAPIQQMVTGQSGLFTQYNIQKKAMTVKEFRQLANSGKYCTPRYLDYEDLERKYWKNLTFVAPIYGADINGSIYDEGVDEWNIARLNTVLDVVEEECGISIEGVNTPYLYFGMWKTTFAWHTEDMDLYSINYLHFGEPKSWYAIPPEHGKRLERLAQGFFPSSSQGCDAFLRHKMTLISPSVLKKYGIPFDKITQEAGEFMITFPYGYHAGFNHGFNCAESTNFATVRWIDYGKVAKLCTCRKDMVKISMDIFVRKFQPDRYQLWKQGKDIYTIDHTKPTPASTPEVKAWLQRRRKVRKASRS
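reagent = H3K9me3 peptide substrate, Fe(II), 2-oxoglutarate | system = GST-tagged GASC-1 (JMJD2C) catalytic fragment, aa 2-372 | amount = enzyme final amount 10 nM | read-out = Fall in 671/618 emission ratio as inhibition | medium = HEPES buffer, pH 7.5, plus ascorbate | schedule = 30 min reaction, 60 min detection, RT | measured by = LANCE TR-FRET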
IDH1 mut inh = inhibitors of IDH1 R132H reductase, primary screen, biochemical, plate reader, single point | diaphorase/resazurin fluorescence, 60 min | inhibition, % at 10 µM | hit rate 0.18% among 70,000 | AID 624101, 2012; in the data active means inhibition above about 34%; inconclusive means no clear call, values can overlap the other calls; inactive means below about 11%;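 further: 0% = DMSO and 100% = no enzyme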
T cruzi growth-1 = T. cruzi intracellular proliferation inhibitors, primary screen, cell-based, beta-gal Tulahuen parasites, NIH3T3 host, luminescence. T. cruzi beta-gal in NIH3T3, GalScreen luminescence, 90 h. inhibition, % at 8.34 µM. hit rate 5.9% among 77,000;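 active means mean inhibition above about 93%, with at least 55% of replicates each passing it, limit read from the data, passing the limit was not always enough; inconclusive means only one of those two conditions holds; inactive means neither condition holds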
Pf Dd2 growth = P. falciparum Dd2 growth inhibitors, primary screen, SYBR Green fluorescence, single dose replicates. 72 h; active compounds read low. activity change, % at 10 µM. hit rate 2.3% among 94,000; in the data active means activity change below about -80%; inconclusive means no clear call, values can overlap the other calls
T cruzi growth-2 = T. cruzi intracellular proliferation inhibitors, confirmation, cell-based, NIH3T3 host, beta-gal parasite, luminescence, cherry-pick; shares compounds with T cruzi growth-1; T. cruzi beta-gal in NIH3T3, GalScreen luminescence, 90 h; inhibition, % at 8.35 µM; hit rate 72% among 5,600;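 active means mean replicate inhibition above about 95% and at least 55% of replicates individually reaching it, limit read from the data; inconclusive means only one of the two criteria is met; inactive means neither criterion is met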
T cruzi growth-3 = inhibitors of intracellular T. cruzi replication, confirmation, NIH3T3 host cells, beta-gal parasites, cherry-pick, set 2; T. cruzi beta-gal in NIH3T3, GalScreen luminescence, 90 h; shares compounds with T cruzi growth-1; inhibition, % at 2.09 µM; hit rate 21% among 5,600;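 active means mean inhibition above about 95%, with at least 55% of replicates also reaching it, limit read from the data; inconclusive means meets just one of the two conditions; inactive means meets neither condition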;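 further: plate controls were neutral control median for no effect and positive control median for full effect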
NIH3T3 tox = cytotoxicity in mouse NIH/3T3 fibroblasts, confirmation, cytotoxicity control for T. cruzi proliferation inhibitor project, cell-based, cherry-pick, single point; shares compounds with T cruzi growth-1; NIH/3T3 viability, CellTiter-Glo ATP luminescence, 90 h; cytotoxicity (signal decrease), % at 8.35 µM; hit rate 14% among 5,600;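 active means mean signal decrease across replicates above about 35% based on untreated-well scatter, with enough replicates individually passing, limit read from the data; inconclusive means no rule stated though some were filed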;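 further: 0% = median of neutral control wells and 100% = median of positive control wells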
NIH3T3 tox 2 = NIH/3T3 fibroblast cytotoxicity, confirmation, cytotoxicity control, cell-based, cherry-pick, single point, set 2 | shares compounds with T cruzi growth-1 | NIH/3T3 viability, CellTiter-Glo ATP luminescence, 90 h | inhibition, % at 24.9 µM | hit rate 56% among 5,600;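 active means mean loss of cell viability signal at or above a set limit, and enough replicates individually reaching it; inconclusive means meets only the mean limit or only the replicate share; inactive means meets neither condition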;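 further: 0% = median of neutral control wells and 100% = median of positive control wells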
* hit, by the source's call; ? = inconclusive; nt = not tested or not shown; + = active, no number; ! = not confirmed by another sample. An excerpt weighted towards active compounds, which were near 5.9% of everything screened.

SMILES	KDM4C inh	IDH1 mut inh	T cruzi growth-1	Pf Dd2 growth	T cruzi growth-2	T cruzi growth-3	NIH3T3 tox	NIH3T3 tox 2
O=C(c1cccc(F)c1)N1CCCCN2[C@@H](CO)[C@@H](c3ccc(-c4ccccc4)cc3)[C@@H]2C1	0	nt	33	-58	nt	nt	nt	nt
COc1ccccc1-c1ccc2c(c1)O[C@H](CN(C)C(=O)c1ccncc1)[C@@H](C)CN([C@H](C)CO)S2(=O)=O	1	2	67	6	nt	nt	nt	nt
CC(C)(C)c1ccc(OCC(=O)Nc2cccc(C(=O)O)c2)cc1	nt	0	nt	nt	nt	nt	nt	nt
N#C[C@H]1[C@@H](c2ccc(-c3ccccc3)cc2)[C@@H](CO)N1C(=O)Cc1ccccc1	0	nt	49	14	nt	nt	nt	nt
CCCC#Cc1ccc([C@H]2[C@@H](CO)N3CCCCN(S(=O)(=O)c4ccccc4C)C[C@H]23)cc1	-2	nt	108*	-73	103*	?	52*	103*
Cc1ccccc1S(=O)(=O)N1CCCCN2[C@H](C1)[C@@H](c1ccc(-c3cccnc3)cc1)[C@@H]2CO	-4	nt	86	-3	nt	nt	nt	nt
COC(=O)CCCCCCC(=O)N/N=C/CNC(=O)OC(C)(C)C	nt	0	nt	nt	nt	nt	nt	nt
COc1cccc(-c2ccc3c(c2)[C@H]2[C@H](CCN2S(=O)(=O)c2ccc(F)cc2)[C@H](CO)N3C)c1	-1	nt	101*	8	103*	100*	32	6
CCOc1cccc(-c2nnc(SCC(=O)Nc3c(C)cccc3C)n2C)c1	nt	0	nt	nt	nt	nt	nt	nt
COc1ccc(S(=O)(=O)N(C)C[C@@H]2OCCCC[C@@H](C)Oc3ccc(NS(=O)(=O)c4ccc(F)cc4)cc3C(=O)N([C@H](C)CO)C[C@@H]2C)cc1	-1	nt	53	-25	nt	nt	nt	nt
Nc1nnc(SCC(=O)Nc2cccc(Cl)c2Cl)s1	nt	0	nt	nt	nt	nt	nt	nt
C[C@H]1CN([C@@H](C)CO)C(=O)c2cc(NC(=O)Nc3cccc4ccccc34)ccc2O[C@H]1CN(C)Cc1ccccc1	-2	-1	46	3	nt	nt	nt	nt
CCc1cnc(N2[C@H](CO)[C@@H](c3ccc(C#Cc4ccccc4F)cc3)[C@@H]2C#N)s1	-1	nt	103*	-40	96*	111*	-16	85*
CCc1cnc(N2[C@@H](C#N)[C@H](c3ccccc3)[C@@H]2CO)s1	0	nt	27	13	nt	nt	nt	nt
CCCC(=O)n1nc(-c2ccc(Cl)cc2)nc1NCc1ccco1	nt	0	nt	nt	nt	nt	nt	nt
CN(C)CC(=O)N1CCCCN2[C@H](C1)[C@@H](c1ccc(-c3cccnc3)cc1)[C@@H]2CO	0	nt	65	-30	nt	nt	nt	nt
COc1ccc(S(=O)(=O)N2CC[C@@H]3[C@H]2c2cc(-c4ccccc4F)ccc2N(C)[C@H]3CO)cc1	-9	nt	56	-22	nt	nt	nt	nt
O=C(CSc1nnc(-c2ccc(Cl)cc2)o1)N1c2ccccc2Sc2ccccc21	nt	0	nt	nt	nt	nt	nt	nt
CCCNC(=O)N1CCC2(CC1)CN(Cc1cccc(F)c1)[C@@H](CO)c1[nH]c3cc(OC)ccc3c12	1	nt	nt	-79	nt	nt	nt	nt
CN(C)c1ccc2c(c1)[C@@H]1C[C@@H](CC(=O)NCc3cc(F)ccc3F)O[C@@H](CO)[C@@H]1O2	9	-7	+	-87*	72	28	-9	9
C[C@H](CO)N1C[C@H](C)[C@H](CN(C)C(=O)Nc2ccc3c(c2)OCO3)OCCCC[C@H](C)Oc2ccc(NC(=O)NC3CCCCC3)cc2C1=O	2	0	110*	-16	105*	83	-20	-16
C[C@@H]1CN([C@@H](C)CO)S(=O)(=O)c2ccc(C#CC3CCCC3)cc2O[C@H]1CN(C)Cc1cccnc1	1	nt	93	-69	nt	nt	nt	nt
O=C(CCCCCC/C=C/c1ccc2c(c1)OCO2)N1CCCCC1	nt	0	nt	nt	nt	nt	nt	nt
C[C@H](CO)N1C[C@H](C)[C@@H](CN(C)C(=O)C2CCCCC2)OCCCC[C@H](C)Oc2ccc(NC(=O)Nc3ccc4c(c3)OCO4)cc2C1=O	0	3	111*	5	79	6	-19	3
C[C@H]1CN([C@@H](C)CO)S(=O)(=O)c2ccc(C#CC3CC3)cc2O[C@@H]1CN(C)C(=O)Cc1ccncc1	1	nt	96*	-50	104*	74	-30	-17
SMILES	KDM4C inh	IDH1 mut inh	T cruzi growth-1	Pf Dd2 growth	T cruzi growth-2	T cruzi growth-3	NIH3T3 tox	NIH3T3 tox 2
COc1ccc(OC)c(NC(=O)CSc2nnc(-c3ccccc3)n2C)c1	nt	0	nt	nt	nt	nt	nt	nt
CN(C)C(=O)c1cccc(-c2ccc([C@@H]3[C@@H](CO)N4CCCCN(CCC(F)(F)F)C[C@@H]34)cc2)c1	2	nt	58	-7	nt	nt	nt	nt
CN(C)CC#Cc1ccc([C@H]2[C@@H](CO)N3CCCCN(C(=O)Nc4cc(F)ccc4F)C[C@H]23)cc1	5	nt	109*	-40	96*	50	21	101*
C[C@@H]1CN([C@H](C)CO)S(=O)(=O)c2ccc(-c3cncnc3)cc2O[C@H]1CN(C)Cc1ccccc1	2	0	?	-34	91	64	52*	68*
C[C@H](CO)N1C[C@H](C)[C@@H](CN(C)C(=O)Nc2cccc3ccccc23)OCCCC[C@H](C)Oc2ccc(NC(=O)c3ccccc3)cc2C1=O	-2	nt	69	-6	nt	nt	nt	nt
C[C@@H]1CN([C@@H](C)CO)S(=O)(=O)c2ccc(C3=CCCC3)cc2O[C@H]1CN(C)Cc1ccncc1	5	nt	114*	-65	97*	102*	50*	102*
CN(C)C(=O)c1ccc(-c2ccc3c(c2)[C@@H]2[C@@H](CCN2C(=O)c2ccc4c(c2)OCO4)[C@H](CO)N3)cc1	2	nt	?	-9	104*	77	-26	-6
C[C@H](CO)N1C[C@H](C)[C@H](CN(C)C(=O)C2CC2)OCc2ccccc2-c2c(n(C)c3ccccc23)C1=O	2	-4	?	-22	70	19	3	38*
CCCN(C)C[C@H]1OCCCC[C@@H](C)Oc2ccc(NC(=O)Cc3ccccc3)cc2C(=O)N([C@H](C)CO)C[C@H]1C	0	0	92	-44	nt	nt	nt	nt
Cc1ccc(C)c(NC(=O)c2ccc(OCC(=O)Nc3ccc(Cl)c(Cl)c3)cc2)c1	nt	0	nt	nt	nt	nt	nt	nt

Screening results: PubChem, Broad Institute
